Assay results: ChEMBL document CHEMBL4706586, “Structure-activity relationships for a series of (Bis(4-fluorophenyl)methyl)sulfinylethyl-aminopiperidines and -piperidine amines at the dopamine transporter: Bioisosteric replacement of the piperazine improves metabolic stability” (Eur J Med Chem, 2020)

Tests used:
D(4) dopamine receptor = target: T1, D(4) dopamine receptor (Homo sapiens, UniProt P21917); assay: Displacement of [3H]-N-methylspiperone from human D4.4 receptor expressed in HEK293 cell membranes measured after 60 mins by microbeta scintillation counting method; design: species or system Membrane
T1 sequence (P21917 whole entry): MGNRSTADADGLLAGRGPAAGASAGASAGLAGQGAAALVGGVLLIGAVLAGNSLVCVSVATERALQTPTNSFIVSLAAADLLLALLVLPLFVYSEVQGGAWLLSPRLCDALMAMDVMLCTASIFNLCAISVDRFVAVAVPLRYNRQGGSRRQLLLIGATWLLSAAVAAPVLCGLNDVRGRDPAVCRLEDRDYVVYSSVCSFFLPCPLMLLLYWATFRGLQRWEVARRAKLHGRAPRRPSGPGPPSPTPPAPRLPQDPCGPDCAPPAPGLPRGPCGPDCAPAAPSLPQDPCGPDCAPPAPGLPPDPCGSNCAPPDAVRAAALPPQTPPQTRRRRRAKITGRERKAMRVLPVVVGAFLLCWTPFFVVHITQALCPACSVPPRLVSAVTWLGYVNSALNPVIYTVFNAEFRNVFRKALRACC
Procedure, shortened: (§1)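 Membranes from HEK293 cells stably expressing human D2LR, D3R or D4.4R; 20 μg/well protein (D2LR, D3R) or 30 μg/well (D4.4R); [3H]-N-methylspiperone 0.4 nM final; half-log dilutions in 30% DMSO, triplicate; 60 min RT; nonspecific 10 μM (+)-butaclamol.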

[1] = Selectivity ratio of Ki for sigma 1 receptor in guinea pig brain cortex membranes to Ki for DAT in Sprague-Dawley rat striatum membranes; type: cell membranes
[2] = Metabolic stability in rat liver microsomes assessed as compound remaining at 10 uM in presence of NADPH regenerating system by LC-MS/MS analysis; type: ADME, Microsome
D(3) dopamine receptor = D(3) dopamine receptor (Homo sapiens, UniProt P35462); assay: Displacement of [3H]-N-methylspiperone from human D3 receptor expressed in HEK293 cell membranes measured after 60 mins by microbeta scintillation counting method; design: species or system Membrane; procedure, shortened: as §1
Sequence of D(3) dopamine receptor (P35462 whole entry): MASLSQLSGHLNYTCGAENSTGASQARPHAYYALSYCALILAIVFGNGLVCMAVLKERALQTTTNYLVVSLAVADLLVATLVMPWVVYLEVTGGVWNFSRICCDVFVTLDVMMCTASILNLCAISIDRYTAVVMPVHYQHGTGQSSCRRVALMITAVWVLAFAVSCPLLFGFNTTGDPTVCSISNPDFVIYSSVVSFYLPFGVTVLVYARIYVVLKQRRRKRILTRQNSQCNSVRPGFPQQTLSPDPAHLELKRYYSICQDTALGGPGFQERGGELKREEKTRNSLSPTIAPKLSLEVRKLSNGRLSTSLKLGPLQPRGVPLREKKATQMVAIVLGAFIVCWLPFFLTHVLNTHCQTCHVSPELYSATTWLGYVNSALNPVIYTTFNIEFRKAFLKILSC

[3] = target: Sigma non-opioid intracellular receptor 1 (Cavia porcellus, UniProt Q60492); assay: Displacement of [3H](+)-pentazocine from sigma 1 receptor in guinea pig brain cortex membranes after 120 mins by scintillation counting analysis; type: cell membranes, Membrane
Sequence of Sigma non-opioid intracellular receptor 1 (Q60492 whole entry): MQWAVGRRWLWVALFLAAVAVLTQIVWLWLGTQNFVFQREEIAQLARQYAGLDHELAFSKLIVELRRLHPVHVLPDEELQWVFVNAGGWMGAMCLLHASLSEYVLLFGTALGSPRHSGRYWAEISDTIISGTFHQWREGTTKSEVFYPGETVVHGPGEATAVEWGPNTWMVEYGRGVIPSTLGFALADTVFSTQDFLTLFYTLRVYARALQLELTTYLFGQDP
Procedure, shortened: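 Male guinea pig cortex membranes in 10 mM Tris-HCl/0.32 M sucrose pH 7.4, 5.0 mg/well original wet weight; [3H](+)-pentazocine 3 nM final; inhibitor serial dilutions in 30% DMSO vehicle, triplicate; 120 min at RT; nonspecific with 10 μM PRE084 or (+)-pentazocine.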

Rattus norvegicus = species on record: Rattus norvegicus; assay: Selectivity ratio of Ki for SERT in Sprague-Dawley rat midbrain membranes to Ki for DAT in Sprague-Dawley rat striatum membranes
[4] = Metabolic stability in rat liver microsomes assessed as compound remaining at 10 uM incubated for 60 mins in presence of NADPH regenerating system by LC-MS/MS analysis; type: ADME, Microsome; details: 1 h
[5] = Displacement of [3H]-Nisoxetine from NET in Sprague-Dawley rat frontal cortex membrane after 180 mins by microbeta scintillation counting method; type: cell membranes
D(2) dopamine receptor = D(2) dopamine receptor (Homo sapiens, UniProt P14416); assay: Displacement of [3H]-N-methylspiperone from human D2L receptor expressed in HEK293 cell membranes measured after 60 mins by microbeta scintillation counting method; design: species or system Membrane; procedure, shortened: as §1
Sequence of D(2) dopamine receptor (P14416 whole entry): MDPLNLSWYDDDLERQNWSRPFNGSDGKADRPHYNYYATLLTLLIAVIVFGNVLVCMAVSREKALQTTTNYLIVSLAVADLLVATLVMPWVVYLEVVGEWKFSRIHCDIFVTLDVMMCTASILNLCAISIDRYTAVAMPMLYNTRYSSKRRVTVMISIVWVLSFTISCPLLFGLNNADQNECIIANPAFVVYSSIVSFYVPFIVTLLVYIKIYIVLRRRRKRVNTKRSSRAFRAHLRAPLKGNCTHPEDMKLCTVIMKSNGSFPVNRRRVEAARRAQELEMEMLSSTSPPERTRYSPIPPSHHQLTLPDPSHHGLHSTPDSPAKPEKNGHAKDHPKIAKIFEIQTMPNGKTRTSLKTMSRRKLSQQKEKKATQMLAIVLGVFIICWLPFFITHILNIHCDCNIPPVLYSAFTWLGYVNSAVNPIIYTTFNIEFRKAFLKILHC

[6] = target: Sodium-dependent dopamine transporter (Rattus norvegicus, UniProt P23977); assay: Displacement of [3H]WIN35428 from DAT in Sprague-Dawley rat striatal membranes incubated for 120 mins by microbeta scintillation counting method; type: cell membranes, Striatum, Membrane
Sequence of Sodium-dependent dopamine transporter (P23977 whole entry): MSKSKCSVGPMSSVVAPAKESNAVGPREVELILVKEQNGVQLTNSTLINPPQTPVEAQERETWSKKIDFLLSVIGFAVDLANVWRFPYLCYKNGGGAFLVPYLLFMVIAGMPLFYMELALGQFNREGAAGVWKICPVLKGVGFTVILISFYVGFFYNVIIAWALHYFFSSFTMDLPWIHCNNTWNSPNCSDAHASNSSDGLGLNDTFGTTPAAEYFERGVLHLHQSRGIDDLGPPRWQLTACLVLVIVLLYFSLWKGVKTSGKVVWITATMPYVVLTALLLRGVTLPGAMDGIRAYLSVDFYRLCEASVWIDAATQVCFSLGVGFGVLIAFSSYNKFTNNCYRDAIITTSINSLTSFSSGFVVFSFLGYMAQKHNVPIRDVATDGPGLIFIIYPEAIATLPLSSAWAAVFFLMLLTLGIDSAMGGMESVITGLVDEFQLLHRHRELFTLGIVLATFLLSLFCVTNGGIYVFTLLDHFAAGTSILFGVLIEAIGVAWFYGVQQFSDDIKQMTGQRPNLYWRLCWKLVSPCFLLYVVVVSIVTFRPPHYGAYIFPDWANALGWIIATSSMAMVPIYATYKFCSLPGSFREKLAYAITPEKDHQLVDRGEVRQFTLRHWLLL

[7] = target: Sodium-dependent serotonin transporter (Rattus norvegicus, UniProt P31652); assay: Displacement of [3H]citalopram from SERT in Sprague-Dawley rat midbrain membranes incubated for 60 mins by microbeta scintillation counting method; type: cell membranes, Membrane
Sequence of Sodium-dependent serotonin transporter (P31652 whole entry): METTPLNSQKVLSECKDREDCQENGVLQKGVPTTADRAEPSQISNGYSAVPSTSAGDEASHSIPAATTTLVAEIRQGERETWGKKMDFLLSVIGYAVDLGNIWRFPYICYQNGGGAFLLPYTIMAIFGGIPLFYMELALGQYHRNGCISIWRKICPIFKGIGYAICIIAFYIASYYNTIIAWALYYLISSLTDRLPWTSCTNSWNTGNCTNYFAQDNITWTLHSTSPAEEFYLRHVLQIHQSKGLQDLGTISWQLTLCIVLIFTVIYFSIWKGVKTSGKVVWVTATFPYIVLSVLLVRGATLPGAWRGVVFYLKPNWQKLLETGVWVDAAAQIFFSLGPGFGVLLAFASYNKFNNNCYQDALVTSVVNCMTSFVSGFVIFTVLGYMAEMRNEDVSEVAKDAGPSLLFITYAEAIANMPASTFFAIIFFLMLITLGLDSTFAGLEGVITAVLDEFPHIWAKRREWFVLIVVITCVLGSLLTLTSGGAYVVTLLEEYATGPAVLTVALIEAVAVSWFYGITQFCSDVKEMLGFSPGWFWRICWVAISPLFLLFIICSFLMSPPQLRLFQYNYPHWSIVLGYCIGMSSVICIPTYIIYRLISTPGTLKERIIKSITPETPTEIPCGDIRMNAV

[8] = Toxicity in Swiss Webster mouse assessed as stimulation of ambulatory activity by measuring total distance travelled at 1 to 30 mg/kg, ip measured every 5 mins for 2 hrs; type: organism-based; details: in vivo, dose 1-30 mg/kg

Structure (SMILES) | Ki (D(4) dopamine receptor) | Ratio Ki [1] | Stabilty [2] | Ki (D(3) dopamine receptor) | Ki [3] | Ratio Ki (Rattus norvegicus) | Stabilty [4] | Ki [5] | Ki (D(2) dopamine receptor) | Ki [6] | Ki [7] | Activity [8]
O=C(c1ccc(F)cc1)N1CCC(NCCSC(c2ccc(F)cc2)c2ccc(F)cc2)CC1 | 9.02 µM | 4.59 | 100% | 5.23 µM | 0.0321 µM | 69.5 | 24% | 0.258 µM | 8.83 µM | 0.00704 µM |  | 
NC(=O)C[S+]([O-])C(c1ccc(F)cc1)c1ccc(F)cc1 (racemic) |  | > 24 |  |  | > 100 µM | 11.9 |  |  |  | 4.09 µM | 48.7 µM | 
CN(CC[S+]([O-])C(c1ccc(F)cc1)c1ccc(F)cc1)C1CCN(C(=O)c2ccccc2F)CC1 (stereo unspecified) |  | 0.07 |  |  | 0.516 µM | 34 |  |  |  | 7.38 µM | 251 µM | 
O=C(c1ccc(F)cc1F)N1CCC(NCC[S+]([O-])C(c2ccc(F)cc2)c2ccc(F)cc2)CC1 (stereo unspecified) |  | 0.3 |  |  | 0.171 µM | 8.17 |  |  |  | 0.564 µM | 4.61 µM | 
Fc1ccc(C(SCCN2CCC(NCc3ccccc3)CC2)c2ccc(F)cc2)cc1 |  | 0.56 |  |  | 0.0609 µM | 3.06 |  |  |  |  |  | 
NC(=O)C[S@@+]([O-])C(c1ccc(F)cc1)c1ccc(F)cc1 |  | > 21 |  |  | > 100 µM | 8.05 |  |  |  | 4.83 µM | 38.9 µM | 
O=C(c1cc2ccccc2[nH]1)N1CCC(NCCSC(c2ccc(F)cc2)c2ccc(F)cc2)CC1 |  |  |  |  | 1.13 µM |  |  |  |  | 0.177 µM |  | 
CC(C)(C)C(=O)N1CCC(NCC[S+]([O-])C(c2ccc(F)cc2)c2ccc(F)cc2)CC1 (stereo unspecified) |  | 1.1 |  |  | 11.2 µM | 3.14 |  |  |  |  |  | 
Fc1ccc(C(SCCNC2CCN(CC3CC3)CC2)c2ccc(F)cc2)cc1 |  | 0.66 |  |  | 0.269 µM | 3.93 |  |  |  |  |  | 
O=C(c1ccccc1F)N1CCC(NCCSC(c2ccc(F)cc2)c2ccc(F)cc2)CC1 |  | 0.08 |  |  | 0.00357 µM | 7.61 |  |  |  | 0.0461 µM | 0.351 µM | 
O=C(c1ccccc1F)N1CCC(NCC[S+]([O-])C(c2ccc(F)cc2)c2ccc(F)cc2)CC1 (stereo unspecified) |  | 2.16 |  |  | 1.31 µM | 23.5 |  |  |  | 0.604 µM | 14.2 µM | 
O=C(c1ccc(F)cc1)N1CCC(NCC[S+]([O-])C(c2ccc(F)cc2)c2ccc(F)cc2)CC1 (stereo unspecified) | > 100 µM | 18.7 | 100% | 28.2 µM | 1.44 µM | 60.1 | 79% | 23 µM | 156 µM |  |  | < 3000 cm
O=C(C1CC1)N1CCC(NCCSC(c2ccc(F)cc2)c2ccc(F)cc2)CC1 |  | 0.26 |  |  | 0.0464 µM | 5.67 |  |  |  |  |  | 
O=C(c1ccccc1)N1CCC(NCC[S+]([O-])C(c2ccc(F)cc2)c2ccc(F)cc2)CC1 (stereo unspecified) |  |  |  |  | 0.585 µM |  |  |  |  |  |  | 
Fc1ccc(C(SCCNC2CCN(Cc3cc4ccccc4[nH]3)CC2)c2ccc(F)cc2)cc1 |  |  |  |  | 0.205 µM |  |  |  |  |  |  | 
NC(=O)C[S+]([O-])C(c1ccccc1)c1ccccc1 (racemic) [MODAFINIL] | > 100 µM |  |  | 39 µM |  |  |  |  | > 100 µM |  |  | 
OC(CNC1CCN(CCSC(c2ccc(F)cc2)c2ccc(F)cc2)CC1)Cc1ccccc1 (stereo unspecified) | 2.67 µM | 1.84 | 100% | 0.701 µM | 0.088 µM | 1.4 | 69% |  | 2.27 µM |  |  | 
Fc1ccc(C(SCCNC2CCN(CCc3ccccc3)CC2)c2ccc(F)cc2)cc1 |  | 1.83 |  |  | 0.0577 µM | 4.57 |  |  |  |  |  | 
CC(O)CN1CCN(CC[S+]([O-])C(c2ccc(F)cc2)c2ccc(F)cc2)CC1 (stereo unspecified) |  |  |  |  | 0.454 µM |  |  | > 100 µM |  |  | 97.8 µM | 
CC(C)(C)CN1CCC(NCCSC(c2ccc(F)cc2)c2ccc(F)cc2)CC1 |  | 1.13 |  |  | 0.315 µM | 3.39 |  |  |  |  |  | 
